# Laboratory results: ChEMBL document CHEMBL5104108, “Concise synthesis and biological activity evaluation of novel pyrazinyl-aryl urea derivatives against several cancer cell lines, which can especially induce T24 apoptotic and necroptotic cell death” (RSC Med Chem, 2022)
# Active and inactive are the calls of the source. No cut-off for these calls is given here.
# Experiments:
# [1] = Selectivity index, ratio IC50 for antiproliferative activity against human HCV-29 cells over IC50 for antiproliferative activity against human T24 cells; assay type: toxicity, cell-based; settings: HCV-29 cells versus T24 cells
# How it was run: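 MTT assay, 48 h exposure at final 1–40 μM in T24 and normal bladder epithelial HCV29 cells (5 × 10^3/well, seeded overnight, 37 °C). MTT added for 4 h and formazan dissolved in DMSO. IC50 taken relative to untreated control, four parallel samples. SI = IC50(HCV29)/IC50(T24).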
# T-24 [2] = test: Induction of apoptosis in human T24 cells assessed as apoptotic cells at 2.5 uM measured after 10 hrs by Annexin-V/FITC and propidium iodide staining based flow cytometry analysis; assay type: functional
# How it was run: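 T24 cells in 60 mm dishes treated 10 h at 37 °C, collected, PBS-washed, resuspended in binding buffer, stained with Annexin V-FITC and PI for 15 min at room temperature in the dark. At least 1 × 10^4 events per sample by flow cytometry; apoptotic cells = early (Annexin+/PI−) plus late (Annexin+/PI+). Triplicate experiments.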
# T-24 [3] = test: Induction of apoptosis in human T24 cells at 5 to 7.5 uM measured after 10 hrs by Hoechst 33342 and propidium iodide staining based flow cytometry analysis; assay type: functional, cell-based; settings: dose 5-7.5 µM
# T-24 [4] = test: Induction of apoptosis in human T24 cells assessed as increase in cleaved caspase-8 expression at 0 to 5 uM measured by Western blot analysis; assay type: functional, cell-based; settings: dose 0-5 µM
# How it was run: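 Apoptosis-related proteins measured by Western blot in T24 lysates: 40 μg protein per lane by SDS-PAGE, PVDF transfer, primary and peroxidase-linked secondary antibodies, ECL detection, densitometry of gray values with β-actin as loading control.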
# T-24 [5] = test: Up-regulation of RIPK1 expression in human T24 cells at 7.5 to 10 uM measured after 16 hrs by Western blot analysis; assay type: functional, cell-based; settings: dose 7.5-10 µM
# T-24 [6] = test: Up-regulation of p-RIPK1 expression in human T24 cells at 7.5 to 10 uM measured after 16 hrs by Western blot analysis; assay type: functional, cell-based; settings: dose 7.5-10 µM
# T-24 [7] = test: Up-regulation of p-MLKL expression in human T24 cells at 7.5 to 10 uM measured after 16 hrs by Western blot analysis; assay type: functional, cell-based; settings: dose 7.5-10 µM
# T-24 [8] = test: Down-regulation of RIPK2 expression in human T24 cells at 7.5 to 10 uM measured in presence of 60 uM Nec-1 after 16 hrs by Western blot analysis; assay type: functional, cell-based; settings: dose 7.5-10 µM
# How it was run: (§1)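 T24 cells co-incubated 16 h with or without Nec-1 (60 μM). Lysates quantified by BCA, 40 μg protein resolved by SDS-PAGE, transferred to PVDF, probed with primary and peroxidase-conjugated secondary antibodies, detected by ECL. Band gray values normalized to β-actin loading control.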
# T-24 [9] = test: Down-regulation of RIPK3 expression in human T24 cells at 7.5 to 10 uM measured in presence of 60 uM Nec-1 after 16 hrs by Western blot analysis; assay type: functional, cell-based; settings: dose 7.5-10 µM; how it was run: as §1
# T-24 [10] = test: Down-regulation of p-RIPK3 expression in human T24 cells at 7.5 to 10 uM measured in presence of 60 uM Nec-1 after 16 hrs by Western blot analysis; assay type: functional, cell-based; settings: dose 7.5-10 µM; how it was run: as §1
# T-24 [11] = test: Down-regulation of p-MLKL expression in human T24 cells at 7.5 to 10 uM measured in presence of 60 uM Nec-1 after 16 hrs by Western blot analysis; assay type: functional, cell-based; settings: dose 7.5-10 µM; how it was run: as §1
# T-24 [12] = test: Up-regulation of RIPK1 expression in human T24 cells at 2.5 to 7.5 uM measured by ELISA assay; assay type: functional, cell-based; settings: dose 2.5-7.5 µM
# How it was run: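 T24 cells pretreated, collected, diluted in PBS, counted and stored overnight at −20 °C. After membrane disruption, lysates centrifuged at 5000 × g for 5 min (4 °C). RIPK1, RIPK3 and MLKL levels then measured with ELISA kits.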
# T-24 [13] = test: Up-regulation of RIPK1 mRNA expression in human T24 cells at 7.5 to 12.5 uM measured by RT-PCR analysis; assay type: functional, cell-based; settings: dose 7.5-12.5 µM
# How it was run: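 Total T24 RNA extracted with TRIzol. RT-PCR normalized to GAPDH, relative expression by 2−ΔΔCt versus control. Incubation 16 h for RIPK1/RIPK3/MLKL. At least three independent experiments, each in triplicate.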
# T-24 [14] = test: Down-regulation of VEGFR-2 mRNA expression in human T24 cells at 7.5 uM measured in presence of 25 uM apatinib by RT-PCR analysis; assay type: functional, cell-based
# T-24 [15] = test: Induction of intracellular reactive oxygen species production in human T24 cells assessed as ROS level at 5 uM measured after 16 hrs by flow cytometry analysis; assay type: functional, cell-based
# How it was run: (§2)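 After 16 h treatment, floating and adherent T24 cells pooled and loaded with DCFH-DA (final 10 μM) for 30 min at 37 °C in the dark, washed, resuspended in PBS and analyzed by flow cytometry; fluorescence also quantified by luminescence spectrometry. ROS expressed relative to control; mean ± S.D. of three independent experiments.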
# T-24 [16] = test: Induction of intracellular reactive oxygen species production in human T24 cells assessed as ROS level at 7.5 uM measured after 16 hrs by flow cytometry analysis; assay type: functional, cell-based; how it was run: as §2
# T-24 [17] = test: Induction of intracellular reactive oxygen species production in human T24 cells assessed as ROS level at 10 uM measured after 16 hrs by flow cytometry analysis; assay type: functional, cell-based; how it was run: as §2
# T-24 [18] = test: Induction of intracellular reactive oxygen species production in human T24 cells at 5 to 10 uM measured in presence of 60 uM Nec-1 after 16 hrs by flow cytometry analysis; assay type: functional, cell-based; settings: dose 5-10 µM
# How it was run: (§3)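 After 5-23 treatment (16 h), floating and adherent T24 cells pooled and loaded with DCFH-DA (final 10 μM) for 30 min at 37 °C in the dark. Cells washed, resuspended in PBS and read by flow cytometry; quantified by luminescence spectrometry as % of control. Runs with zVAD (30 μM) or Nec-1 (60 μM). Three parallel samples.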
# T-24 [19] = test: Induction of intracellular reactive oxygen species production in human T24 cells at 5 to 10 uM measured in presence of 30 uM z-VAD after 16 hrs by flow cytometry analysis; assay type: functional, cell-based; settings: dose 5-10 µM; how it was run: as §3
# [20] = Cmax in Sprague-Dawley rat at 6 mg/kg, IG measured HPLC analysis; assay type: ADME, organism-based; set-up: dose 6 mg/kg, route ig; settings: in vivo, po
# [21] = Tmax in Sprague-Dawley rat at 12 mg/kg, IG measured HPLC analysis; assay type: ADME, organism-based; settings: in vivo, po
# How it was run: (§4)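 Fasted (12 h) male-unspecified Sprague-Dawley rats (250 ± 20 g), n = 6 per group. Single intragastric dose of suspension (2 mg mL−1 in Tween 80/0.9% NaCl 1.5:5 v/v). Orbital blood drawn at 0.5–48 h and plasma assayed by reversed-phase C18 HPLC-UV. One-compartment fit, weight 1.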
# [22] = Tmax in Sprague-Dawley rat at 6 mg/kg, IG measured HPLC analysis; assay type: ADME, organism-based; settings: in vivo, po; how it was run: as §4
# [23] = AUC (0 to 48 hrs) in Sprague-Dawley rat at 6 mg/kg, IG measured HPLC analysis; assay type: ADME, organism-based; set-up: time < 48 hr, dose 6 mg/kg, route ig; settings: in vivo, po
# [24] = Absorption rate constant in Sprague-Dawley rat at 12 mg/kg, IG measured HPLC analysis; assay type: ADME, organism-based; settings: in vivo, po
# [25] = MRT (0 to 48 hrs) in Sprague-Dawley rat at 6 mg/kg, IG measured HPLC analysis; assay type: ADME, organism-based; settings: in vivo, po; how it was run: as §4
smiles,measurement,setting,value
O=C(Nc1ccc(C(F)(F)F)cc1)Nc1cccc(CNc2nccnc2Cl)c1,SI,[1],6.56
same,Activity,T-24 [2],9.01%
same,Activity,T-24 [3],Active
same,Activity,T-24 [4],Active
same,Activity,T-24 [5],Active
same,Activity,T-24 [6],Active
same,Activity,T-24 [7],Active
same,Activity,T-24 [8],Active
same,Activity,T-24 [9],Active
same,Activity,T-24 [10],Active
same,Activity,T-24 [11],Active
same,Activity,T-24 [12],Active
same,Activity,T-24 [13],Active
same,Activity,T-24 [14],Active
same,Activity,T-24 [15],Active
same,Activity,T-24 [16],Active
same,Activity,T-24 [17],Active
same,Activity,T-24 [18],Active
same,Activity,T-24 [19],Active
same,Cmax,[20],1190 ng/mL
same,Tmax,[21],12.4 h
same,Tmax,[22],12 h
same,AUC(0-t) at 48 h,[23],30800 ng·h/mL
same,Ka,[24],0.107 h⁻¹
same,MRT last,[25],9.17 h
